From ChEMBL document CHEMBL1150046, “Three new cyclic peroxides from the marine sponge Plakortis aff simplex” (2003)

Experiments:
Type in all cases: functional
[1] = tested on: DU-145; assay: Growth inhibition of human DU145 cells after 72 hrs by SRB assay; settings: DU-145, 72 h
How it was run: (§1)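 Cells kept in RPMI 1640 with 10% FBS, 2 mM L-glutamine, penicillin and streptomycin at 37 °C, 5% CO2. They were seeded at 5000 per well and allowed to attach in drug-free medium (24 h; also stated as 18 h). Compound dilutions in DMSO/EtOH were added for 72 h. Cells were fixed with cold TCA, stained with SRB, solubilised in Tris and read at 490 nm.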

[2] = tested on: LoVo; assay: Growth inhibition of human Doxorubicin-resistant LoVo cells after 72 hrs by SRB assay; how it was run: as §1
[3] = tested on: HT-29; assay: Growth inhibition of human HT-29 cells after 72 hrs by SRB assay; settings: HT-29, 72 h; how it was run: as §1
[4] = tested on: LoVo; assay: Growth inhibition of human LoVo after 72 hrs by SRB assay; how it was run: as §1
[5] = tested on: SK-OV-3; assay: Growth inhibition of human SKOV3 cells after 72 hrs by SRB assay; settings: SK-OV-3, 72 h; how it was run: as §1
[6] = tested on: K562; assay: Growth inhibition of human K562 cells after 72 hrs by SRB assay; settings: K562, 72 h; how it was run: as §1
[7] = tested on: SK-MEL-28; assay: Growth inhibition of human SK-MEL-28 cells after 72 hrs by SRB assay; settings: SK-MEL-28, 72 h; how it was run: as §1
[8] = tested on: PANC-1; assay: Growth inhibition of human PANC1 cells after 72 hrs by SRB assay; settings: PANC-1, 72 h; how it was run: as §1
[9] = tested on: LNCaP; assay: Growth inhibition of human LNCAP cells after 72 hrs by SRB assay; how it was run: as §1
[10] = Growth inhibition of human IGROV cells after 72 hrs by SRB assay; how it was run: as §1
[11] = tested on: A549; assay: Growth inhibition of human A549 after 72 hrs by SRB assay; settings: A549, 72 h; how it was run: as §1
[12] = tested on: SK-BR-3; assay: Growth inhibition of human SKBR3 cells after 72 hrs by SRB assay; settings: SK-BR-3, 72 h; how it was run: as §1
[13] = Growth inhibition of human IGROV-ET cells after 72 hrs by SRB assay; how it was run: as §1
[14] = read-out: LC50 (the source's name)

C[C@]1(CCCCCCCCCCc2ccccc2)C[C@](C)(CC(=O)O)OO1 [ANDAVADOIC ACID]
GI50 [1]: 627 nM
TGI [1]: 991 nM
CC50 [1, 14]: 1560 nM
GI50 [2]: 539 nM
TGI [2]: 951 nM
CC50 [2, 14]: 1680 nM
GI50 [3]: 643 nM
TGI [3]: 1130 nM
CC50 [3, 14]: 1980 nM
GI50 [4]: 635 nM
TGI [4]: 1210 nM
CC50 [4, 14]: 2310 nM
GI50 [5]: 698 nM
TGI [5]: 1120 nM
CC50 [5, 14]: 1810 nM
GI50 [6]: 497 nM
TGI [6]: 1010 nM
CC50 [6, 14]: 2070 nM
GI50 [7]: 698 nM
TGI [7]: 1140 nM
CC50 [7, 14]: 1860 nM
GI50 [8]: 526 nM
TGI [8]: 961 nM
CC50 [8, 14]: 1750 nM
GI50 [9]: 478 nM
TGI [9]: 863 nM
CC50 [9, 14]: 1560 nM
GI50 [10]: 102 nM
TGI [10]: 261 nM
CC50 [10, 14]: 1830 nM
GI50 [11]: 714 nM
TGI [11]: 1290 nM
CC50 [11, 14]: 2330 nM
GI50 [12]: 914 nM
TGI [12]: 1690 nM
CC50 [12, 14]: 2660 nM
GI50 [13]: 133 nM
TGI [13]: 390 nM
CC50 [13, 14]: 1340 nM
